From PubChem
An excerpt weighted towards active compounds, which were near 1.6% of everything screened.
TCR-CD3 inh – inhibitors of human TCR-CD3 interaction; 0.37% of 360,000 active; inhibition, % at 9.4 µM; TAMRA-labeled TCR probe fluorescence, biochemical; in the data active means inhibition above about 19%;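 further: recombinant mutant TCR 2C K166C tagged with TAMRA read by polarization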
eIF4H FP inh – inhibitors of RNA binding by human eIF4H | eIF4H fluorescence polarization binding assay | inhibition, % at 35 µM | Q15056 | 0.94% of 290,000 active | AID 2012;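 further: calls also rest on retests at 20 µM and on dose response follow-up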
PABP1 MLLE inh – blocks PAM2 peptide binding to the PABP1 MLLE domain. GST-MLLE / FITC-PAM2 fluorescence polarization. inhibition, % at 20 µM. 0.36% of 360,000 active; in the data active means inhibition above about 35%, passing the limit was not always enough
PABP FP inh – PABP-poly(A) binding inhibition; P11940; PABP-poly(A) RNA binding, fluorescence polarization; calls only at 35 µM; 1% of 290,000 active; AID 2014;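 further: calls also rest on retests at 20 µM and on dose response follow-up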
RBBP9 inh – human RBBP9 hydrolase inhibition | O75884 | recombinant RBBP9, FP-Rh probe fluorescence polarization | inhibition, % at 7.94 µM | 0.2% of 220,000 active;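 active means inhibition above the campaign mean of all tested compounds plus 3 SD, cut at about 14% in these data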
Target sequence (O75884 whole entry, looked up): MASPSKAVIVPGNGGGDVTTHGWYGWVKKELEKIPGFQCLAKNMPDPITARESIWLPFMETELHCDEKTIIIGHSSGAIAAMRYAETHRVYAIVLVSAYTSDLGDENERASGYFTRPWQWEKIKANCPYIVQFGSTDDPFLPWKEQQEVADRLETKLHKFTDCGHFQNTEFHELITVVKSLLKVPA
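Material: RBBP9 protein. Amount: RBBP9 at 2.5 µM in dispensed solution, before mixing. Schedule: 30 min then 45 min, 25 °C. Medium: Tris buffer pH 8.0, NaCl, Pluronic. Measured by: fluorescence polarization. Measure: percent inhibition from mP, scaled between DMSO and no-protein wells. Replication: one well per compound.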
Hits are given with their value; – = inactive; ? = inconclusive; · = no result given; + = active, no number. Unless noted, how the calls were made is not given here.

SMILES	TCR-CD3 inh	eIF4H FP inh	PABP1 MLLE inh	PABP FP inh	RBBP9 inh
CCn1c(SCC(=O)Nc2ccc(OC)c(OC)c2)nnc1-c1ccco1	–	–	–	–	–
COc1cccc(CC(=O)N2CCN(c3ccccc3[N+](=O)[O-])CC2)c1	–	52	–	+	–
Cc1cc(-c2csc(N)n2)c(C)n1C	–	118.0	–	+	–
COCCn1cnnc1SCC(=O)Nc1ccccc1C(=O)Nc1ccc2c(c1)OCO2	–	5.6	–	–	–
O=C(O)c1ccc2c(c1)[C@@H]1C=CC[C@@H]1[C@H](c1ccccn1)N2	24.8	·	42.1	·	–
CCOc1cc(C2C3=C(CCCC3=O)N(CC(=O)O)C3=C2C(=O)CCC3)ccc1OC	–	–	60	–	·
CSc1nc(SCC(=O)O)c2sc3nc(-c4ccccc4)c4c(c3c2n1)CCC4	–	71.0	–	+	–
CC1=NN(c2ccccc2)C(=O)/C1=C\c1ccc(Oc2ccc([N+](=O)[O-])cc2[N+](=O)[O-])cc1	–	–	–	–	–
O=C1Nc2ccccc2C1=NN1CCCCCC1	–	·	–	·	·
Cc1cc(O)c(C=Nc2ccc(N3CCOCC3)cc2)c(C)c1Cl	–	–	–	+	·
COc1cc(/C=C2/S/C(=N/S(=O)(=O)c3ccccc3)NC2=O)c([N+](=O)[O-])cc1OC	–	–	39	–	–
COCc1cc(N2CCNC[C@@H]2C)ccc1N1C[C@@H](C)O[C@@H](C)C1	–	·	·	·	·
CCc1c(C)c2cc(Cl)c(O)c(CN(CC)CC)c2oc1=O	–	–	–	–	–
CCOC(=O)N[C@H](C(=O)N1CCC[C@H]1C(=O)NCc1ccccc1)C(C)C	–	·	·	·	·
N#C[C@H](N)[C@H]1O[C@@H](n2ccc(=O)[nH]c2=O)[C@H](O)[C@@H]1O	–	·	·	·	·
O=C(O)c1cc(C(=O)O)cc(-c2ccc(/C=c3/sc4nc5ccccc5n4c3=O)o2)c1	·	55.8	·	–	–
O=C(N/N=C/c1ccc(OC(=O)c2ccco2)cc1)c1ccncc1	–	–	–	–	·
C=CCN=C1NC(c2ccc(F)cc2)C(C(=O)OC)=C(C)N1Cc1ccccc1C(F)(F)F (stereo not given)	–	·	·	·	·
COc1ccccc1C(N)=S	–	–	40	–	–
O=C(O)c1c2c(nc3ccc(S(=O)(=O)N4CCC(C(=O)NCc5ccccc5)CC4)cc13)CCCC2	–	·	–	·	·
O=C(COC(=O)CCc1c[nH]c(=O)[nH]1)Nc1cccc(Cl)c1	–	–	39.3	–	–
COC(=O)CCCC1=CC2=CC(=O)C(C)(OC(=O)c3cccs3)C(=O)C2=CN1CCc1ccccn1 (stereo not given)	–	–	–	+	·
O=c1[nH]c(=S)[nH]c2nc(-c3ccccc3)cnc12	–	·	–	·	·
CC1=CC(=O)c2c(O)ccc(O)c2C1=O	·	112	·	+	16
Clc1cccc(Cl)c1C1Nc2cccc3cccc(c23)N1	–	98.8	–	+	·
SMILES	TCR-CD3 inh	eIF4H FP inh	PABP1 MLLE inh	PABP FP inh	RBBP9 inh
O=[N+]([O-])c1c(NCCCO)cc(SCc2ccco2)c2nonc12	–	?	41	–	–
Cc1cc(N2CCNC[C@H]2C)ccc1N1CCN(Cc2ccccc2)[C@@H](C)C1	–	·	·	·	·
COc1ccc(Cn2c3ccc(OC)cc3c3nc4ccccc4nc32)cc1	–	?	–	–	–
Cc1ccccc1-n1c(C)cc(/C=C(\C#N)C(=O)NCC2CCCO2)c1C (stereo not given)	–	87.8	–	+	–
CO/N=C/C1C(=O)NN=C1c1ccccc1 (stereo not given)	–	?	–	+	–
CCCCC(=O)N1CCN(c2ccc(OC)cc2[N+](=O)[O-])CC1	–	–	–	–	–
COc1ccccc1N1C(=O)c2ccccc2NC1c1ccncc1 (stereo not given)	–	–	–	–	–
Cc1c(O)nc(SCC(=O)Nc2ccc3c4c(cccc24)CC3)n(-c2ccccc2)c1=O	–	–	–	–	–
COCC(=O)Nc1sc2c(c1C(=O)OC)CCC(C)C2 (stereo not given)	–	–	–	–	–
Cc1cc2cc(CNC(=O)c3cccs3)ccc2n1C	–	–	45	–	–
CCc1cc2c(nc1CC)CCCN2S(=O)(=O)c1ccc(F)cc1	–	·	·	·	·
CCCC(=O)OC[C@H]1CN(C2CCCC2)S(=O)(=O)c2c(Oc3ccccc3)cccc2O1	–	·	·	·	·
COC(=O)/C=C1\SC(=NC(=O)c2ccc(C)cc2)NC1=O	–	–	40.1	–	–
CC(=O)c1nnn(-c2ccc([N+](=O)[O-])cc2)c1C	–	+	–	–	–
CCCCOCC1CN(Cc2ccccc2OC)S(=O)(=O)c2cc(Cl)ccc2O1 (stereo not given)	–	·	·	·	·
O=C1c2ccccc2-c2n[nH]c3cccc1c23	–	·	73.5	·	·
O=C1/C(=C/c2ccco2)N=C(N2CCCCC2)N1c1ccccc1	–	87.8	–	+	–
O=C(C[n+]1cc(-c2ccccc2)n2c1CCCCC2)c1ccc(Cl)cc1	–	–	–	–	–
CCCCc1c(C)nc2ccc(C(=O)OCC)cc2c1Cl	–	–	–	+	–
CCCCn1c(/C=C/c2ccco2)nc2ccccc21	–	52	–	+	–
CC(/C=N/NC(=O)CSc1nnc(SCc2ccccc2)s1)=C\c1ccco1	–	69	–	+	–
COC(=O)c1sc(N2C(=O)C(O)=C(C(=O)c3ccc(C)o3)C2c2cccs2)nc1C (stereo not given)	–	–	–	–	·
CC(=O)c1ccc2c(c1)Nc1ccccc1S2	–	67	–	+	–
CN(c1ccc(NC(=O)CCc2cn(Cc3ccc(Br)cc3)c3ccccc23)cc1)c1ccccn1	–	·	·	·	·
O=C(NC(Cc1ccccc1)C(=O)O)/C(=C\c1ccccc1F)NC(=O)c1ccccc1 (stereo not given)	–	–	–	–	–
SMILES	TCR-CD3 inh	eIF4H FP inh	PABP1 MLLE inh	PABP FP inh	RBBP9 inh
CC(C)C[C@H]1COc2ccc(Cl)cc2S(=O)(=O)N1C[C@H](NC(=O)OC(C)(C)C)C(C)C	–	·	·	·	·
Brc1cccc(CN2CCN(c3ncc(Cc4ccccc4)cn3)CC2)n1	–	·	·	·	·
C[C@H]1CN([C@@H](C)CO)C(=O)CCCn2nncc2CO[C@@H]1CN(C)S(=O)(=O)c1cccs1	–	·	·	·	·
O=C1CCN(Cc2ccccc2)C(=O)N1	–	·	–	·	·
Cc1ccc(NC(=O)NNC(=O)c2cc3ccccc3cc2O)c(C)c1	–	–	–	–	·
C[C@H]1CNC(=O)c2c(C(=O)N3CCN(c4ccccc4)CC3)ncn21	–	·	·	·	·
O=C(COC(=O)/C=C/c1ccco1)NCc1ccco1	–	86	–	–	–
CCNC(=O)N1CCN(c2ccc(N3CCN(Cc4ccccc4)[C@@H](C)C3)c(C)c2)[C@@H](C)C1	–	·	·	·	·
CCOC(=O)C1Nc2ccc(Br)cc2C2C=CCC12 (stereo not given)	–	–	–	–	·
Cn1c2ccccc2c2nnc(SCc3nnc(-c4ccccc4)o3)nc21	·	–	·	+	–
N#Cc1cc2c(=O)n3ccccc3nc2n(Cc2ccco2)c1=NC(=O)c1ccco1	–	?	41.1	–	–
